Assay results published in ChEMBL document CHEMBL1156303, “Synthesis and SAR of N-(4-(4-alklylpiperazin-1-yl)phenyl)benzamides as muscarinic acetylcholine receptor subtype 1 (M1) anatgonists” (Bioorg Med Chem Lett, 2010).

Legend:
[1] = molecular target: T1, Muscarinic acetylcholine receptor M5 (Homo sapiens, UniProt P08912); test: Antagonist activity at human muscarinic M5 receptor expressed in CHO-K1 cells assessed as inhibition of acetylcholine-induced calcium mobilization; type: functional, cell-based
T1 sequence (P08912 whole entry): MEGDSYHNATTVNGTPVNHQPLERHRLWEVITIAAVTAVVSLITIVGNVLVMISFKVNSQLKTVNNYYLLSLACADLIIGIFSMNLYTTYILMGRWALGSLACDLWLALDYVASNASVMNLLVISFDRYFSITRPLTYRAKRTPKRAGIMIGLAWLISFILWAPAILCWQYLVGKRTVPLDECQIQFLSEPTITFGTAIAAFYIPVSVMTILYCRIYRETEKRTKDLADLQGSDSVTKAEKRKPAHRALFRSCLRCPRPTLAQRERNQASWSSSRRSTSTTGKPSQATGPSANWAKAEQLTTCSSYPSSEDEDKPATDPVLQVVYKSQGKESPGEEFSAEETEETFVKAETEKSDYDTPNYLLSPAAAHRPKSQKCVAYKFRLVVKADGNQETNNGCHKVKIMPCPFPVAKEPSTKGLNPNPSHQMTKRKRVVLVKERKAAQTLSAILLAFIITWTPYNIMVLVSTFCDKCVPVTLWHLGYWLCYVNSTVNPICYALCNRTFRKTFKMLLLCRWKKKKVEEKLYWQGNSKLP

[2] = molecular target: T2, Muscarinic acetylcholine receptor M4 (Homo sapiens, UniProt P08173); test: Antagonist activity at human muscarinic M4 receptor expressed in CHO-K1 cells coexpressing Gqi5 chimeric G-protein assessed as inhibition of acetylcholine-induced calcium mobilization; type: functional, cell-based
T2 sequence (P08173 whole entry): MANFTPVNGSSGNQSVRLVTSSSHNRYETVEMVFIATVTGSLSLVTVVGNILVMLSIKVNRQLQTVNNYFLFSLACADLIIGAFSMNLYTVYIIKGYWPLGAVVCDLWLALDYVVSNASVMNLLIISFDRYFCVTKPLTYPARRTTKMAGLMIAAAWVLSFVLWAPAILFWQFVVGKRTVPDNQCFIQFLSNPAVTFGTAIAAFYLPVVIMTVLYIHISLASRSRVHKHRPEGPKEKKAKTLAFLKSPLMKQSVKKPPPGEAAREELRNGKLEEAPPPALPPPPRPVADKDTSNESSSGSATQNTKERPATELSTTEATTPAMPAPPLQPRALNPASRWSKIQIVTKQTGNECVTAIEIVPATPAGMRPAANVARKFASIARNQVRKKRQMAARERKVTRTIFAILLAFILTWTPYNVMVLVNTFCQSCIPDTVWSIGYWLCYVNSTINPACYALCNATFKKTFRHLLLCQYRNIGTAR
Procedure, shortened: (§1)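 Stable muscarinic cell lines (hM2 and hM4 stably transfected with Gqi5 chimera) plated overnight, then loaded with 2 µM Fluo-4 AM in HBSS with 20 mM HEPES and 2.5 mM probenecid, pH 7.4, for 45 min at 37°C. Dye replaced with assay buffer. Cells pre-incubated with compound at 10 µM or across a concentration-response curve, then challenged with sub-maximal acetylcholine or carbachol. Read-out: calcium mobilization.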

[3] = molecular target: Muscarinic acetylcholine receptor M3 (Homo sapiens, UniProt P20309); test: Antagonist activity at human muscarinic M3 receptor expressed in CHO-K1 cells assessed as inhibition of acetylcholine-induced calcium mobilization; type: functional, cell-based
Muscarinic acetylcholine receptor M3, sequence (P20309 whole entry): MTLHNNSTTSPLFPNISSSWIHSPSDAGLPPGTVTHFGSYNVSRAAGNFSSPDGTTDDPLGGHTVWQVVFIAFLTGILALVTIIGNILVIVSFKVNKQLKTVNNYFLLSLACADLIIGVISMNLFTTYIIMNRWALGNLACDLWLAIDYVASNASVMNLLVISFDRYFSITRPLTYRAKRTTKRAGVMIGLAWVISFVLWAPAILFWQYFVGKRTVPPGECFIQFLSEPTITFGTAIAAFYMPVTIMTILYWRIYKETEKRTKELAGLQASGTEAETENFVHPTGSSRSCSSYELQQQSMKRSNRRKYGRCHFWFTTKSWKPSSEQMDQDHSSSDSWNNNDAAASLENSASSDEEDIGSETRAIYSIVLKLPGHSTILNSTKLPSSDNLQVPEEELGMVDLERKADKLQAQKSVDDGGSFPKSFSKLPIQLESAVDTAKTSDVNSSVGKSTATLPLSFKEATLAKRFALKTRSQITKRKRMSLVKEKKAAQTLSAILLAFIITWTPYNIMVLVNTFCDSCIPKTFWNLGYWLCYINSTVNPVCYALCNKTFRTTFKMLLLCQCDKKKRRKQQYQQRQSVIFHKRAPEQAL

[4] = molecular target: T3, Muscarinic acetylcholine receptor M2 (Homo sapiens, UniProt P08172); test: Antagonist activity at human muscarinic M2 receptor expressed in CHO-K1 cells coexpressing Gqi5 chimeric G-protein assessed as inhibition of acetylcholine-induced calcium mobilization; type: functional, cell-based; procedure, shortened: as §1
T3 sequence (P08172 whole entry): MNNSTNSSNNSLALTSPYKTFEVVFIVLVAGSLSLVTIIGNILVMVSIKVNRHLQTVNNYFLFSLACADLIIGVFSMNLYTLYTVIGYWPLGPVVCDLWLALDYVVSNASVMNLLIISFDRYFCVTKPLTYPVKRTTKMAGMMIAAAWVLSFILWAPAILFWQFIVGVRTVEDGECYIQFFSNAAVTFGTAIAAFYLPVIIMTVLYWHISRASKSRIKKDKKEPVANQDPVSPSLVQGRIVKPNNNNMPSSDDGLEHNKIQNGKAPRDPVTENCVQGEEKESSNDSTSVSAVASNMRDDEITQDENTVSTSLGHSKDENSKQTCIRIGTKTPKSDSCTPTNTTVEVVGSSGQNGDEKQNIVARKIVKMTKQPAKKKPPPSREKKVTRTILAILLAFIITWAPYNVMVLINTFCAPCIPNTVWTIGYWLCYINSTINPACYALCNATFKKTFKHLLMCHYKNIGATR

[5] = molecular target: T4, Muscarinic acetylcholine receptor M1 (Homo sapiens, UniProt P11229); test: Antagonist activity at human muscarinic M1 receptor expressed in CHO-K1 cells assessed as inhibition of acetylcholine-induced calcium mobilization; type: functional, cell-based
T4 sequence (P11229 whole entry): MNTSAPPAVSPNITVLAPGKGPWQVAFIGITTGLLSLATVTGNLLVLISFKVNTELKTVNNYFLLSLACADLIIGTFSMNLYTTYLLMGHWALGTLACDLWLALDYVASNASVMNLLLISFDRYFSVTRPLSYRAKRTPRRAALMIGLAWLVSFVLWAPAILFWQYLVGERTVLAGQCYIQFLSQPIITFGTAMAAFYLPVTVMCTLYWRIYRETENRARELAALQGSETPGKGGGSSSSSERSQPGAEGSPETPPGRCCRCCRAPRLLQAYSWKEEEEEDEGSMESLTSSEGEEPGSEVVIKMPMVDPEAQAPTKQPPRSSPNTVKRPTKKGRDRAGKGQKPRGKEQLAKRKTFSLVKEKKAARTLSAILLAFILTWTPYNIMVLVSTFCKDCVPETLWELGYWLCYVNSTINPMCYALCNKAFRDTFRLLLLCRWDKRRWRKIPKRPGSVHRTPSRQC

[6] = Selectivity ratio of muscarinic M3 receptor over muscarinic M2 receptor
[7] = molecular target: T5, Muscarinic acetylcholine receptor M5 (Homo sapiens) (UniProt P08912); test: Antagonist activity at human muscarinic M5 receptor expressed in CHO-K1 cells assessed as inhibition of acetylcholine-induced calcium mobilization at 10 uM; type: functional, cell-based
T5 sequence (whole entry): T1 sequence (P08912 whole entry)

IC50 [1] [µM] | IC50 [2] [µM] | IC50 [3] [µM] | IC50 [4] [µM] | IC50 [5] [µM] | IC50 [7] [µM] | SMILES | Selectivity ratio [6]
6.9 | > 10 | 3.7 | > 10 | 2.9 |  | CCN1CCN(c2ccc(NC(=O)c3ccc(C)cc3)cc2Cl)CC1 | 
> 10 |  | > 10 |  | 3.2 |  | CCN1CCN(c2ccc(NC(=O)c3ccc(OC)cc3)cc2Cl)CC1 | 
3.5 |  | > 10 |  | 2.1 |  | CCN1CCN(c2ccc(NC(=O)c3cccc(C)c3)cc2Cl)CC1 | 
4.1 | 1.5 | 4.2 | 2.7 | 0.49 |  | CCN1CCN(c2ccc(NC(=O)c3cc(C(F)(F)F)ccc3C(F)(F)F)cc2Cl)CC1 | 
 |  |  |  |  |  | Cc1ccc(N2C[C@@H]3[C@H](C2)[C@H]3NC(=O)C(O)(c2ccccc2)C2CCCCC2)cc1 (stereo partly specified) | 20
1.3 |  | 5.6 |  | 0.82 |  | CCN1CCN(c2ccc(NC(=O)c3ccccc3OC)cc2Cl)CC1 | 
> 10 | > 10 | > 10 | > 10 | 4.7 |  | CCN1CCN(c2ccc(NC(=O)c3ccc(F)c(F)c3)cc2Cl)CC1 | 
> 10 | 3.7 | > 10 | > 10 | 2.6 | 10 | CCN1CCN(c2ccc(NC(=O)c3cc(C(F)(F)F)cc(C(F)(F)F)c3)cc2Cl)CC1 | 
0.83 |  | 3.7 |  | 0.35 |  | CCN1CCN(c2ccc(NC(=O)c3c(F)c(F)c(F)c(F)c3F)cc2Cl)CC1 | 
4.1 | 3.7 | 4.3 | > 10 | 2.9 |  | CCN1CCN(c2ccc(NC(=O)c3cccc(C(F)(F)F)c3)cc2Cl)CC1 | 
2.3 |  |  |  | 0.96 |  | CCN1CCN(c2ccc(NC(=O)c3ccccc3Cl)cc2Cl)CC1 | 
> 10 | > 10 | > 10 | > 10 | 3.2 |  | CCN1CCN(c2ccc(NC(=O)c3ccccc3)cc2Cl)CC1 | 
